Test results published in ChEMBL document CHEMBL3244387, “Isolation, characterization, and properties of a labile hydrolysis product of the antitumor nucleoside, 5-azacytidine” (J Med Chem, 1978).

What was measured:
[1] = tested on: Mus musculus; test: Toxicity in mouse L1210 cells allografted CDF1 mouse assessed as change in body weight between day 1 and day 9 at 40 mg/kg, ip dosed on days 1, 5 and 9; format: organism-based; design: dose 40 mg/kg, route intraperitoneal; details: in vivo
In short: (§1)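 Female CDF1 mice, 11-12 weeks old, were given 0.1 mL L1210 suspension ip (1.43×10^6 cells/mL) on day 0. Drug was purified by preparative HPLC, dissolved in sterile 0.85% saline and given ip within 15 min, on days 1, 5 and 9. Ten mice per dose, with ten untreated controls. Weights on days 1, 5 and 9. Value is the mean body-weight change of treated minus control, in grams.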

[2] = tested on: L1210; test: Antitumor activity against mouse L1210 cells allografted in CDF1 mouse assessed as increase in life span at 5 mg/kg, ip relative to control; format: functional; details: route intraperitoneal
In short: (§2)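 Female CDF1 mice, 11-12 weeks old, inoculated ip on day 0 with 0.1 mL L1210 suspension (1.43×10^6 cells/mL). Drug purified by preparative HPLC, dissolved in sterile 0.85% saline, injected ip within 15 min on days 1, 5 and 9. Ten mice per dose; ten untreated controls. Read-out: % increase in mean life span over controls; ≥25% counted as active; test run in duplicate.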

[3] = tested on: Mus musculus; test: Toxicity in mouse L1210 cells allografted CDF1 mouse assessed as change in body weight between day 1 and day 5 at 20 mg/kg, ip dosed on days 1 and 5; format: organism-based; design: dose 20 mg/kg, route intraperitoneal; details: in vivo; in short: as §1
[4] = tested on: Mus musculus; test: Toxicity in mouse L1210 cells allografted CDF1 mouse assessed as change in body weight between day 1 and day 5 at 5 mg/kg, ip dosed on days 1 and 5; format: organism-based; design: dose 5 mg/kg, route intraperitoneal; details: in vivo; in short: as §1
[5] = Stability of the compound in water assessed as compound remaining at 2.6 mg/ml at 25 degC after 24 hrs by UV-HPLC analysis; format: physicochemical; details: read-out: Stability
[6] = Half life in water at 2.6 mg/ml at 37 degC by UV-HPLC analysis; format: physicochemical
[7] = tested on: Mus musculus; test: Toxicity in mouse L1210 cells allografted CDF1 mouse assessed as change in body weight between day 1 and day 5 at 10 mg/kg, ip dosed on days 1 and 5; format: organism-based; design: dose 10 mg/kg, route intraperitoneal; details: in vivo; in short: as §1
[8] = tested on: Mus musculus; test: Toxicity in mouse L1210 cells allografted CDF1 mouse assessed as change in body weight between day 1 and day 9 at 60 mg/kg, ip dosed on days 1, 5 and 9; format: organism-based; design: dose 60 mg/kg, route intraperitoneal; details: in vivo; in short: as §1
[9] = tested on: Mus musculus; test: Toxicity in mouse L1210 cells allografted CDF1 mouse assessed as change in body weight between day 1 and day 5 at 60 mg/kg, ip dosed on days 1 and 5; format: organism-based; design: dose 60 mg/kg, route intraperitoneal; details: in vivo; in short: as §1
[10] = tested on: Mus musculus; test: Toxicity in mouse L1210 cells allografted CDF1 mouse assessed as change in body weight between day 1 and day 9 at 5 mg/kg, ip dosed on days 1, 5 and 9; format: organism-based; design: dose 5 mg/kg, route intraperitoneal; details: in vivo; in short: as §1
[11] = tested on: L1210; test: Antitumor activity against mouse L1210 cells allografted in CDF1 mouse assessed as increase in life span at 40 mg/kg, ip relative to control; format: functional; details: route intraperitoneal; in short: as §2
[12] = Half life in water at 2.6 mg/ml at 25 degC by UV-HPLC analysis; format: physicochemical
[13] = Stability of the compound in water assessed as compound remaining at 2.6 mg/ml at 37 degC after 4 hrs by UV-HPLC analysis; format: physicochemical; details: read-out: Stability
[14] = tested on: L1210; test: Antitumor activity against mouse L1210 cells allografted in CDF1 mouse assessed as increase in life span at 60 mg/kg, ip relative to control; format: functional; details: route intraperitoneal; in short: as §2
[15] = tested on: Mus musculus; test: Toxicity in mouse L1210 cells allografted CDF1 mouse assessed as mortality at 5 to 60 mg/kg, ip; format: organism-based; design: dose 5-60 mg/kg, route intraperitoneal; details: in vivo
In short: (§3)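 L1210 ip implant (1.43×10^6 cells/mL, 0.1 mL) in female CDF1 mice, 11-12 weeks old. Freshly dissolved HPLC-purified drug in 0.85% saline given ip on days 1, 5 and 9; ten mice per dose. Toxicity scored as early death from acute toxicity, with body weights on days 1, 5 and 9 compared against untreated controls.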

[16] = tested on: L1210; test: Antitumor activity against mouse L1210 cells allografted in CDF1 mouse assessed as increase in life span at 10 mg/kg, ip relative to control; format: functional; details: route intraperitoneal; in short: as §2
[17] = tested on: Mus musculus; test: Toxicity in mouse L1210 cells allografted CDF1 mouse assessed as change in body weight between day 1 and day 9 at 20 mg/kg, ip dosed on days 1, 5 and 9; format: organism-based; design: dose 20 mg/kg, route intraperitoneal; details: in vivo; in short: as §1
[18] = tested on: Mus musculus; test: Toxicity in mouse L1210 cells allografted CDF1 mouse assessed as change in body weight between day 1 and day 5 at 40 mg/kg, ip dosed on days 1 and 5; format: organism-based; design: dose 40 mg/kg, route intraperitoneal; details: in vivo; in short: as §1
[19] = tested on: Mus musculus; test: Toxicity in mouse L1210 cells allografted CDF1 mouse assessed as change in body weight between day 1 and day 9 at 10 mg/kg, ip dosed on days 1, 5 and 9; format: organism-based; design: dose 10 mg/kg, route intraperitoneal; details: in vivo; in short: as §1
[20] = Stability of the compound in water assessed as compound remaining at 2.6 mg/ml at 37 degC after 7 hrs by UV-HPLC analysis; format: physicochemical; details: read-out: Stability
[21] = tested on: L1210; test: Antitumor activity against mouse L1210 cells allografted in CDF1 mouse assessed as increase in life span at 20 mg/kg, ip relative to control; format: functional; details: route intraperitoneal; in short: as §2
[22] = tested on: Mus musculus; test: Toxicity in mouse L1210 cells allografted CDF1 mouse assessed as mortality at 2.5 to 40 mg/kg, ip; format: organism-based; design: dose 2.5-40 mg/kg, route intraperitoneal; details: in vivo; in short: as §3
[23] = tested on: L1210; test: Antitumor activity against mouse L1210 cells allografted in CDF1 mouse assessed as increase in life span at 2.5 mg/kg, ip relative to control; format: functional; details: route intraperitoneal
In short: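 Female CDF1 mice, 11-12 weeks old, given 0.1 mL ip of L1210 cells at 1.43×10^6 cells/mL on day 0. Drug purified by preparative HPLC, dissolved in sterile 0.85% saline and injected ip within 15 min, on days 1, 5 and 9. Ten mice per dose, ten untreated controls. % ILS is the increase in mean life span over controls; ≥25% counted as active.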

[24] = Half life in mice; details: mouse, in vivo
[25] = tested on: Mus musculus; test: Toxicity in mouse L1210 cells allografted CDF1 mouse assessed as change in body weight between day 1 and day 5 at 2.5 mg/kg, ip dosed on days 1 and 5; format: organism-based; design: dose 2.5 mg/kg, route intraperitoneal; details: in vivo; in short: as §1
[26] = tested on: Mus musculus; test: Toxicity in mouse L1210 cells allografted CDF1 mouse assessed as change in body weight between day 1 and day 9 at 2.5 mg/kg, ip dosed on days 1, 5 and 9; format: organism-based; design: dose 2.5 mg/kg, route intraperitoneal; details: in vivo; in short: as §1

Row | Compound | Activity [1] [g] | ILS at 5 mg/kg [2] [%] | Activity [3] [g] | Activity [4] [g] | Activity [7] [g] | Activity [10] [g] | ILS at 40 mg/kg [11] [%] | ILS at 10 mg/kg [16] [%] | Activity [17] [g] | Activity [18] [g] | Activity [19] [g] | ILS at 20 mg/kg [21] [%] | other results
1 | N=C(NC=O)NC(=O)N[C@@H]1O[C@H](CO)[C@@H](O)[C@H]1O | -4.7 | 17 | -1.9 | -1.2 | -1.6 | -2.6 | 85 | 33 | -3.8 | -0.8 | -3.4 | 56 | remaining at 24 h, 2.6 mg/ml [5]: 24%; half-life at 2.6 mg/ml [6]: 120 min; Activity [8]: -4.3 g; Activity [9]: -1.9 g; half-life at 2.6 mg/ml [12]: 540 min; remaining at 4 h, 2.6 mg/ml [13]: 31%; ILS at 60 mg/kg [14]: 93%; Activity [15]: Non-toxic; remaining at 7 h, 2.6 mg/ml [20]: 25%
2 | Nc1ncn([C@@H]2O[C@H](CO)[C@@H](O)[C@H]2O)c(=O)n1 [AZACITIDINE] | -6.5 | 63 | -1.6 | -1 | -1.8 | -2.9 | 84 | 86 | -5.1 | -2.3 | -4.5 | 130 | Activity [22]: Non-toxic; ILS at 2.5 mg/kg [23]: 33%; half-life [24]: < 360 min; Activity [25]: -1.5 g; Activity [26]: -5.7 g
